ChEMBL document CHEMBL1121540, “Synthesis and antibacterial activity of new 1-oxa-1-dethiacephalosporins” (1980)
In brackets after ≈: the same amount, converted by molar mass.

Experiments:
Assay type in all cases: functional
[1] = test system: Bacillus subtilis; assay: In vitro minimum inhibitory concentration (MIC) against ATCC 6633 strain of Bacillus subtilis
Summary of the method: (§1)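 Agar dilution on heart infusion agar; the MIC is read as the lowest concentration that inhibits growth of the strain.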

[2] = test system: Escherichia coli; assay: In vitro minimum inhibitory concentration (MIC) against NIHJ JC-2 strain of Escherichia coli; summary of the method: as §1
[3] = test system: Klebsiella pneumoniae; assay: In vitro minimum inhibitory concentration (MIC) against Klebsiella pneumonia 12; summary of the method: as §1
[4] = test system: Proteus mirabilis; assay: In vitro minimum inhibitory concentration (MIC) against Proteus mirabilis 1; summary of the method: as §1
[5] = test system: Pseudomonas aeruginosa; assay: In vitro minimum inhibitory concentration (MIC) against NCTC 10490 strain of Pseudomonas aeruginosa; summary of the method: as §1
[6] = test system: Serratia marcescens; assay: In vitro minimum inhibitory concentration (MIC) against Serratia marcescens.; summary of the method: as §1
[7] = test system: Staphylococcus aureus; assay: In vitro minimum inhibitory concentration (MIC) against 209P JC-1 strain of Staphylococcus aureus; summary of the method: as §1

| Structure (SMILES) | MIC [1] | MIC [2] | MIC [3] | MIC [4] | MIC [5] | MIC [6] | MIC [7] |
| --- | --- | --- | --- | --- | --- | --- | --- |
| C=CCO/N=C(\C(=O)N[C@@H]1C(=O)N2C(C(=O)O)=CCO[C@H]12)c1csc(N)n1 | 100 mg/L (≈ 254 µM) | 3.13 mg/L (≈ 7.96 µM) | 1.56 mg/L (≈ 3.97 µM) | 0.1 mg/L (≈ 0.254 µM) | 50 mg/L (≈ 127 µM) | 100 mg/L (≈ 254 µM) | 6.25 mg/L (≈ 15.9 µM) |
| C#CCO/N=C(\C(=O)N[C@@H]1C(=O)N2C(C(=O)O)=CCO[C@H]12)c1csc(N)n1 | 25 mg/L (≈ 63.9 µM) | 1.56 mg/L (≈ 3.99 µM) | 0.2 mg/L (≈ 0.511 µM) | 0.1 mg/L (≈ 0.256 µM) | 400 mg/L (≈ 1020 µM) | 100 mg/L (≈ 256 µM) | 12.5 mg/L (≈ 31.9 µM) |
| CO/N=C(\C(=O)N[C@@H]1C(=O)N2C(C(=O)O)=CCO[C@H]12)c1ccco1 | 50 mg/L (≈ 149 µM) | 6.25 mg/L (≈ 18.6 µM) | 1.56 mg/L (≈ 4.65 µM) | 0.78 mg/L (≈ 2.33 µM) | 800 mg/L (≈ 2390 µM) | 100 mg/L (≈ 298 µM) | 12.5 mg/L (≈ 37.3 µM) |
| CO/N=C(\C(=O)N[C@@H]1C(=O)N2C(C(=O)O)=CCO[C@H]12)c1ccccc1 | 25 mg/L (≈ 72.4 µM) | 25 mg/L (≈ 72.4 µM) | 12.5 mg/L (≈ 36.2 µM) | 6.25 mg/L (≈ 18.1 µM) | 800 mg/L (≈ 2320 µM) | 100 mg/L (≈ 290 µM) | 1.56 mg/L (≈ 4.52 µM) |
| CCCCO/N=C(\C(=O)N[C@@H]1C(=O)N2C(C(=O)O)=CCO[C@H]12)c1csc(N)n1 | 50 mg/L (≈ 122 µM) | 0.78 mg/L (≈ 1.91 µM) | 3.13 mg/L (≈ 7.64 µM) | 0.78 mg/L (≈ 1.91 µM) | 12.5 mg/L (≈ 30.5 µM) | 100 mg/L (≈ 244 µM) | 12.5 mg/L (≈ 30.5 µM) |
| CC(C)O/N=C(\C(=O)N[C@@H]1C(=O)N2C(C(=O)O)=CCO[C@H]12)c1csc(N)n1 | 50 mg/L (≈ 126 µM) | 0.78 mg/L (≈ 1.97 µM) | 0.78 mg/L (≈ 1.97 µM) | 0.2 mg/L (≈ 0.506 µM) | 12.5 mg/L (≈ 31.6 µM) | 25 mg/L (≈ 63.2 µM) | 12.5 mg/L (≈ 31.6 µM) |
| CO/N=C(\C(=O)N[C@@H]1C(=O)N2C(C(=O)O)=CCS[C@H]12)c1csc(N)n1 [CEFTIZOXIME] | 25 mg/L (≈ 65.2 µM) | 0.05 mg/L (≈ 0.13 µM) | 0.05 mg/L (≈ 0.13 µM) | 0.025 mg/L (≈ 0.0652 µM) | 25 mg/L (≈ 65.2 µM) | 50 mg/L (≈ 130 µM) | 6.25 mg/L (≈ 16.3 µM) |

Results, then the molecule that gave them:

| MIC [1] | MIC [2] | MIC [3] | MIC [4] | MIC [5] | MIC [6] | MIC [7] | Structure (SMILES) |
| --- | --- | --- | --- | --- | --- | --- | --- |
| 100 mg/L (≈ 272 µM) | 6.25 mg/L (≈ 17 µM) | 1.56 mg/L (≈ 4.25 µM) | 3.13 mg/L (≈ 8.52 µM) | 800 mg/L (≈ 2180 µM) | 100 mg/L (≈ 272 µM) | 12.5 mg/L (≈ 34 µM) | CO/N=C(/C(=O)N[C@@H]1C(=O)N2C(C(=O)O)=CCO[C@H]12)c1csc(N)n1 |
| 50 mg/L (≈ 131 µM) | 0.1 mg/L (≈ 0.262 µM) | 0.1 mg/L (≈ 0.262 µM) | 0.05 mg/L (≈ 0.131 µM) | 3.13 mg/L (≈ 8.21 µM) | 12.5 mg/L (≈ 32.8 µM) | 6.25 mg/L (≈ 16.4 µM) | CCO/N=C(\C(=O)N[C@@H]1C(=O)N2C(C(=O)O)=CCO[C@H]12)c1csc(N)n1 |
| 100 mg/L (≈ 272 µM) | 0.2 mg/L (≈ 0.544 µM) | 0.78 mg/L (≈ 2.12 µM) | 0.2 mg/L (≈ 0.544 µM) | 800 mg/L (≈ 2180 µM) | 100 mg/L (≈ 272 µM) | 25 mg/L (≈ 68.1 µM) | CO/N=C(\C(=O)N[C@@H]1C(=O)N2C(C(=O)O)=CCO[C@H]12)c1csc(N)n1 |
